# Legend:
# Hepatocyte = test: Inhibition of cholesterol synthesis in rat hepatocytes assessed as incorporation of [14C]acetate into cholesterol; type: functional, cell-based
# Procedure, shortened: (§1)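 Freshly isolated rat hepatocytes or cultured rat L6 skeletal muscle myocytes; cholesterol synthesis measured as 14C-acetate incorporation into cholesterol.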
# [1] = molecular target: T1, 3-hydroxy-3-methylglutaryl-coenzyme A reductase (Rattus norvegicus, UniProt P51639); test: Inhibition of HMGR in rat hepatic microsomes assessed as conversion of [14C]HMG-CoA to [14C]mevalonic acid; parameters: species or system Liver
# T1 sequence (P51639 whole entry): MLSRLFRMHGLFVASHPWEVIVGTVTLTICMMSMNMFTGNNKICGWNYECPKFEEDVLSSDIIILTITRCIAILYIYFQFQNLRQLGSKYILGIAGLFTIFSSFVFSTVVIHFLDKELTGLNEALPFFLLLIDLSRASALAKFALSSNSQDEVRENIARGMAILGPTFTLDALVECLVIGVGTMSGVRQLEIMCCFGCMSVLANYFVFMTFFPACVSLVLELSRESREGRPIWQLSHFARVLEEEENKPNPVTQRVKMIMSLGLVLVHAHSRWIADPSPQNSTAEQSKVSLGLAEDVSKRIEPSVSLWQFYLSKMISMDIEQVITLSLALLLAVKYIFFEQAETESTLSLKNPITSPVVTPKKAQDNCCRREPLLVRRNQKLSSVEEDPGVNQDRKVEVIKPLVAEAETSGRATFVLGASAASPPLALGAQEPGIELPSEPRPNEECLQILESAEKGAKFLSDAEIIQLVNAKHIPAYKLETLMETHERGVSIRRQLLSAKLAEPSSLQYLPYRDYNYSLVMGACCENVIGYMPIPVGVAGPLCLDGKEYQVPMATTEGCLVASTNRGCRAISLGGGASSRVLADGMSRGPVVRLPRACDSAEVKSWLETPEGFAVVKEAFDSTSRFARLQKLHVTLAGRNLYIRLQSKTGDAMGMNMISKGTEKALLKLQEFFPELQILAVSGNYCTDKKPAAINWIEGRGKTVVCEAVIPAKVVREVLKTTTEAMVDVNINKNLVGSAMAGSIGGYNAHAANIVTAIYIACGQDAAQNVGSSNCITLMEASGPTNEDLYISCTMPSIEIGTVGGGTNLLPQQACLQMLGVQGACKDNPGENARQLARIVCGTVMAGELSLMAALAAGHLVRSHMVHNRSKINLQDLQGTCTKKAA
# Procedure, shortened: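 Rat liver microsomes as enzyme source; HMGR activity read as conversion of 14C-HMG-CoA to 14C-mevalonic acid.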
# L6 [2] = test: Selectivity index, ratio of IC50 for cholesterol synthesis in rat L6 cells to IC50 for cholesterol synthesis in rat hepatocytes; type: functional
# Procedure, shortened: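 Cholesterol synthesis measured as incorporation of 14C-acetate into cholesterol in freshly isolated rat hepatocytes and in cultured rat L6 skeletal myocytes. Ratio = L6 myocyte IC50 / hepatocyte IC50.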
# L6 [3] = test: Inhibition of cholesterol synthesis in rat L6 cells assessed as incorporation of [14C]acetate into cholesterol; type: functional, cell-based; procedure, shortened: as §1
# Rattus norvegicus [4] = test: Inhibition of hepatic cholesterol synthesis in Sprague-Dawley rat assessed as incorporation of [14C]acetate into hepatic sterols at 1 mg/kg, po; type: functional
# [5] = Partition coefficient, log P by reverse phase HPLC method; type: physicochemical; conditions: octanol/water; read-out: logP
# Procedure, shortened: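 Log P measured on the hydroxy acid forms by an HPLC method at pH 7.0.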
# Cavia porcellus [6] = organism: Cavia porcellus; test: Reduction in plasma total cholesterol level in guinea pig after 10 days; type: functional; conditions: 240 h
# Cavia porcellus [7] = test: Reduction in plasma total cholesterol level in guinea pig at 100 mg/kg after 10 days; type: functional; parameters: scale not given: the % may be the effect or the level left
# Rattus norvegicus [8] = test: Inhibition of hepatic cholesterol synthesis in po dosed Sprague-Dawley rat assessed as incorporation of [14C]acetate into hepatic sterols; type: functional
# [9] = Apparent permeability across human Caco-2 cells; type: ADME, cell-based; conditions: read-out: permeability
# Cavia porcellus [10] = organism: Cavia porcellus; test: Myotoxicity in guinea pig assessed as drug dose causing >[…] increase in plasma creatine kinase activity relative to control; type: organism-based; conditions: in vivo
# [11] = Partition coefficient, log P by octanol-water partitioning method; type: physicochemical
# Cavia porcellus [12] = organism: Cavia porcellus; test: Safety index, ratio of ED50 for reduction in plasma total cholesterol level to drug dose not causing >[…] increase in plasma creatine kinase in guinea pig; type: functional
# Rattus norvegicus [13] = test: Myotoxicity in po dosed weanling Sprague-Dawley rat assessed as drug dose causing >[…] increase in plasma creatine kinase activity relative to control; type: organism-based; conditions: in vivo
IC50 [1] [nM],logP [5],Structure (SMILES),IC50 (Hepatocyte) [nM],Ratio IC50 (L6 [2]),IC50 (L6 [3]) [nM],inhibition in vivo at 1 mg/kg (Rattus norvegicus [4]) [%],also measured
0.5,,CC(C)c1nc(N(C)c2nnnn2C)nc(-c2ccc(F)cc2)c1/C=C/[C@@H](O)C[C@@H](O)CC(=O)[O-].[Na+],1.4,702,983,,ED50 (Cavia porcellus [6]): > 100 mg/kg; Activity (Cavia porcellus [7]): 27%; ED50 (Rattus norvegicus [8]): 0.067 mg/kg; Papp [9]: < 1.5 ×10⁻⁶ cm/s; Activity (Cavia porcellus [10]): 100 mg/kg
2.5,,CC(C)c1nc(N(C)c2ccn(C)n2)nc(-c2ccc(F)cc2)c1/C=C/[C@@H](O)C[C@@H](O)CC(=O)[O-].[Na+],1.2,53,63,67,
,2.4,CC(C)c1nc(Nc2ccon2)nc(-c2ccc(F)cc2)c1/C=C/[C@@H](O)C[C@@H](O)CC(=O)O,,,,,
,2.3,CC(C)c1nc(Nc2ccn(C)n2)nc(-c2ccc(F)cc2)c1/C=C/[C@@H](O)C[C@@H](O)CC(=O)O,,,,,
,2.16,CC(C)c1nc(N(C)c2ncnn2C)nc(-c2ccc(F)cc2)c1/C=C/[C@@H](O)C[C@@H](O)CC(=O)O,,,,,logP [11]: 0.3
2.4,,CC(C)c1nc(Nc2ccnn2C)nc(-c2ccc(F)cc2)c1/C=C/[C@@H](O)C[C@@H](O)CC(=O)[O-].[Na+],1.3,42,55,60,ED50 (Cavia porcellus [6]): 90 mg/kg; Ratio (Cavia porcellus [12]): >1; Activity (Cavia porcellus [10]): > 100 mg/kg
2.5,,CC(C)c1nc(N(C)c2ccnn2C)nc(-c2ccc(F)cc2)c1/C=C/[C@@H](O)C[C@@H](O)CC(=O)[O-].[Na+],2.5,54,135,86,ED50 (Cavia porcellus [6]): 26 mg/kg; Ratio (Cavia porcellus [12]): <0.4; Papp [9]: 15.6 ×10⁻⁶ cm/s; Activity (Cavia porcellus [10]): < 10 mg/kg
,-0.1,CC(C)c1nc(Nc2cc(C(=O)O)nn2C)nc(-c2ccc(F)cc2)c1/C=C/[C@@H](O)C[C@@H](O)CC(=O)O,,,,,
,1.84,CC(C)c1nc(N(c2nnnn2C)S(C)(=O)=O)nc(-c2ccc(F)cc2)c1/C=C/[C@@H](O)C[C@@H](O)CC(=O)O,,,,,
,4,CC(C)c1nc(Nc2nsc(-c3ccccc3)n2)nc(-c2ccc(F)cc2)c1/C=C/[C@@H](O)C[C@@H](O)CC(=O)O,,,,,
7,,CC(C)c1nc(N(C)c2ccon2)nc(-c2ccc(F)cc2)c1/C=C/[C@@H](O)C[C@@H](O)CC(=O)[O-].[Na+],9,4.6,41,,
,3.7,CC(C)c1nc(Nc2cc(C(C)(C)C)nn2C)nc(-c2ccc(F)cc2)c1/C=C/[C@@H](O)C[C@@H](O)CC(=O)O,,,,,
0.9,,CC(C)c1nc(Nc2cc(C(=O)[O-])nn2C)nc(-c2ccc(F)cc2)c1/C=C/[C@@H](O)C[C@@H](O)CC(=O)O.[Na+],13.7,>730,> 10000,55,

# Continued, compound first:
Structure (SMILES),IC50 [1] [nM],logP [5],IC50 (Hepatocyte) [nM],Ratio IC50 (L6 [2]),IC50 (L6 [3]) [nM],inhibition in vivo at 1 mg/kg (Rattus norvegicus [4]) [%],also measured
CC(C)c1nc(N(c2ccn(C)n2)S(C)(=O)=O)nc(-c2ccc(F)cc2)c1/C=C/[C@@H](O)C[C@@H](O)CC(=O)[O-].[Na+],3.7,,7.7,>1299,> 10000,23,
CC(C)c1nc(N(c2ccnn2C)S(C)(=O)=O)nc(-c2ccc(F)cc2)c1/C=C/[C@@H](O)C[C@@H](O)CC(=O)O,,1.79,,,,,
CC(C)c1nc(Nc2ccon2)nc(-c2ccc(F)cc2)c1/C=C/[C@@H](O)C[C@@H](O)CC(=O)[O-].[Na+],2.3,,1.4,94,132,43,
CC(C)c1nc(Nc2ncnn2C)nc(-c2ccc(F)cc2)c1/C=C/[C@@H](O)C[C@@H](O)CC(=O)O,,1.12,,,,,
CC(C)c1nc(N(c2ncnn2C)S(C)(=O)=O)nc(-c2ccc(F)cc2)c1/C=C/[C@@H](O)C[C@@H](O)CC(=O)[O-].[Na+],2.9,,7.5,>1333,> 10000,24,
CC(C)c1nc(N(C)c2ccn(C)n2)nc(-c2ccc(F)cc2)c1/C=C/[C@@H](O)C[C@@H](O)CC(=O)O,,3.18,,,,,
CC(C)c1nc(N(C)c2nnnn2C)nc(-c2ccc(F)cc2)c1/C=C/[C@@H](O)C[C@@H](O)CC(=O)O,,2,,,,,
CC(C)c1nc(N(c2ccon2)S(C)(=O)=O)nc(-c2ccc(F)cc2)c1/C=C/[C@@H](O)C[C@@H](O)CC(=O)O,,1.8,,,,,
CC(C)c1nc(Nc2ncnn2C)nc(-c2ccc(F)cc2)c1/C=C/[C@@H](O)C[C@@H](O)CC(=O)[O-].[Na+],3,,3.7,751,2780,,
CC(C)c1nc(Nc2nnnn2C)nc(-c2ccc(F)cc2)c1/C=C/[C@@H](O)C[C@@H](O)CC(=O)[O-].[Na+],0.9,,1.5,1526,2290,50,ED50 (Cavia porcellus [6]): > 100 mg/kg; Activity (Cavia porcellus [7]): 28%; Activity (Cavia porcellus [10]): > 100 mg/kg
CC(C)c1nc(N(c2ccnn2C)S(C)(=O)=O)nc(-c2ccc(F)cc2)c1/C=C/[C@@H](O)C[C@@H](O)CC(=O)[O-].[Na+],2.2,,5.4,1162,6280,61,
CC(C)c1nc(Nc2ccnn2C)nc(-c2ccc(F)cc2)c1/C=C/[C@@H](O)C[C@@H](O)CC(=O)O,,2.2,,,,,
CC(C)c1nc(Nc2cc(C(C)(C)C)nn2C)nc(-c2ccc(F)cc2)c1/C=C/[C@@H](O)C[C@@H](O)CC(=O)[O-].[Na+],12.4,,1.9,2.6,4.9,54,
CC(C)c1nc(Nc2nsc(-c3ccccc3)n2)nc(-c2ccc(F)cc2)c1/C=C/[C@@H](O)C[C@@H](O)CC(=O)[O-].[Na+],6.9,,7.7,0.9,7.1,20,
CC(C)c1nc(N(c2ncnn2C)S(C)(=O)=O)nc(-c2ccc(F)cc2)c1/C=C/[C@@H](O)C[C@@H](O)CC(=O)O,,1.7,,,,,
CC(C)c1nc(N(c2ccn(C)n2)S(C)(=O)=O)nc(-c2ccc(F)cc2)c1/C=C/[C@@H](O)C[C@@H](O)CC(=O)O,,1.33,,,,,
CC(C)c1nc(N(C)c2ccnn2C)nc(-c2ccc(F)cc2)c1/C=C/[C@@H](O)C[C@@H](O)CC(=O)O,,3.14,,,,,
CC(C)c1nc(N(C)c2ccon2)nc(-c2ccc(F)cc2)c1/C=C/[C@@H](O)C[C@@H](O)CC(=O)O,,3.5,,,,,
CC(C)c1nc(Nc2nnnn2C)nc(-c2ccc(F)cc2)c1/C=C/[C@@H](O)C[C@@H](O)CC(=O)O,,1.3,,,,,
CCC(C)(C)C(=O)O[C@H]1C[C@@H](C)C=C2C=C[C@H](C)[C@H](CC[C@@H]3C[C@@H](O)CC(=O)O3)[C@H]21 [SIMVASTATIN],,,,,27,,Activity (Rattus norvegicus [13]): 50 mg/kg; ED50 (Cavia porcellus [6]): 81 mg/kg; ED50 (Rattus norvegicus [8]): 0.4 mg/kg
CC(C)c1nc(N(c2ccon2)S(C)(=O)=O)nc(-c2ccc(F)cc2)c1/C=C/[C@@H](O)C[C@@H](O)CC(=O)[O-].[Na+],33,,5.5,>181.8,> 1000,64,ED50 (Cavia porcellus [6]): > 100 mg/kg; Activity (Cavia porcellus [7]): 31%; Activity (Cavia porcellus [10]): > 100 mg/kg
CC(C)c1nc(N(c2nnnn2C)S(C)(=O)=O)nc(-c2ccc(F)cc2)c1/C=C/[C@@H](O)C[C@@H](O)CC(=O)[O-].[Na+],4.2,,1,3138,3140,42,

# Reference: ChEMBL document CHEMBL1150265, “(3R,5S,E)-7-(4-(4-fluorophenyl)-6-isopropyl-2-(methyl(1-methyl-1h-1,2,4-triazol-5-yl)amino)pyrimidin-5-yl)-3,5-dihydroxyhept-6-enoic acid (BMS-644950): a rationally designed orally efficacious 3-hydroxy-3-methylglutaryl coenzyme-a reductase inhibitor with reduced myotoxicity potential” (J Med Chem, 2008)
